Experimental data: article PMC8453750 (Clinical Pharmacology in Drug Development, 2021)

How the values were obtained:
[1] = Part 1: mobocertinib-itraconazole DDI study, plasma PK; type: in vivo, human; details: for AUC(0-inf) / Cmax / half-life: human, plasma, oral; for AUC(0-inf): AUC0-∞; for half-life: t½; for AUC0-∞, Geometric LS Mean Ratio (90%CI) (Test/Reference) / Cmax, Geometric LS Mean Ratio (90%CI) (Test/Reference): mobocertinib 20 mg + itraconazole vs mobocertinib alone
How it was run: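 Nonsmoking adults aged 18–55 (n = 12) took a single oral capsule dose of 20 mg fasted, with a meal at least 4 h postdose. This was repeated with itraconazole solution 200 mg once daily on an empty stomach over 14 days, after a 4-day lead-in. Plasma was sampled predose to 168 h, adding 192 and 240 h with itraconazole. Parent and two metabolites were measured by LC-MS/MS (LLOQ 0.100 ng/mL). Analysis was noncompartmental, with ln-transformed geometric LSM ratios and 90% CI.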

[2] = Part 2: mobocertinib-rifampin DDI study, plasma PK; type: in vivo, human
[3] = Part 1 safety: treatment-emergent adverse events, labs, vital signs, ECG; type: in vivo, human
How it was run: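 Part 1 had 12 healthy adults. They received a single fasted oral 20 mg dose of the test compound, then itraconazole oral solution 200 mg once daily for 14 days, with the test compound coadministered. TEAEs were recorded through 30 days after the last test-compound dose, coded with MedDRA v22.0 and graded by NCI CTCAE v5. Vital signs, hematology/chemistry/urinalysis and 12-lead ECG were also assessed. All were summarised descriptively.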

[4] = Part 2 safety: treatment-emergent adverse events, labs, vital signs, ECG; type: in vivo, human
How it was run: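 Part 2 had 12 healthy adults. They received a single fasted oral 160 mg dose of the test compound, then rifampin 600 mg once daily, with a 7-day lead-in before coadministration and 6 days of continued dosing afterwards. TEAEs were recorded through 30 days after the last test-compound dose, coded with MedDRA v22.0 and graded by NCI CTCAE v5. Vital signs, hematology/chemistry/urinalysis and 12-lead ECG were also assessed. All were summarised descriptively.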

[5] = cited from earlier work
[6] = cited from earlier work; remark: listed apart in the source
CYP3A4/5 = details: recombinant human CYPs; cited from earlier work
CYP1A2 = details: recombinant human CYPs; cited from earlier work
CYP2B6 = details: recombinant human CYPs; cited from earlier work
CYP2C8 = details: recombinant human CYPs; cited from earlier work
CYP2C9 = details: recombinant human CYPs; cited from earlier work
CYP2C19 = details: recombinant human CYPs; cited from earlier work
CYP2D6 = details: recombinant human CYPs; cited from earlier work
[7] = preclinical data; ref data on file; Millennium Pharmaceuticals, Inc.; cited from earlier work
[8] = 20 mg, Arithmetic Means (SD), mobocertinib 20 mg alone (reference), footnote a: mean (%CV)
[9] = 20 mg, Geometric Means (%CV), mobocertinib 20 mg alone (reference)
[10] = Arithmetic Means (SD), mobocertinib 20 mg + itraconazole 200 mg once daily (test), footnote a: mean (%CV)
[11] = Geometric Means (%CV), mobocertinib 20 mg + itraconazole 200 mg once daily (test)
[12] = itraconazole and mobocertinib 20 mg vs mobocertinib alone
[13] = itraconazole plus mobocertinib 20 mg vs mobocertinib alone
[14] = mobocertinib 160 mg + rifampin vs mobocertinib alone
[15] = rifampin plus mobocertinib 160 mg
[16] = Mobocertinib 20 mg + Itraconazole, part 1
[17] = Mobocertinib 20 mg Alone, part 1
[18] = Mobocertinib 160 mg + Rifampin, part 2
[19] = Mobocertinib 160 mg Alone, part 2

Compound: C=CC(=O)Nc1cc(Nc2ncc(C(=O)OC(C)C)c(-c3cn(C)c4ccccc34)n2)c(OC)cc1N(C)CCN(C)C [Mobocertinib]
- AUC(0-inf) [1, 8]: 113 ng·h/mL
- AUC(0-inf) [1, 9]: 106 ng·h/mL
- Cmax [1, 8]: 5.78 ng/mL
- Cmax [1, 9]: 5.52 ng/mL
- half-life [1, 8]: 21.5 h
- half-life [1, 9]: 21.2 h
- AUC(0-inf) [1, 10]: 907 ng·h/mL
- AUC(0-inf) [1, 11]: 892 ng·h/mL
- Cmax [1, 10]: 21.5 ng/mL
- Cmax [1, 11]: 21.1 ng/mL
- half-life [1, 10]: 54.7 h
- half-life [1, 11]: 53.9 h
- Increase in plasma AUC0-∞ [1, 12]: 743%
- Increase in plasma Cmax [1, 12]: ≈ 283%
- Increase in geometric mean t½ [1, 13]: 154%
- Median tmax reached later [1, 13]: 2 h
- AUC0-∞, Geometric LS Mean Ratio (90%CI) (Test/Reference) [1]: 8.43 (7.02‐10.12)
- Cmax, Geometric LS Mean Ratio (90%CI) (Test/Reference) [1]: 3.83 (3.25‐4.50)
- AUC0-∞, Geometric LS Mean Ratio (90%CI) (Test/Reference) ([1]; listed as mobocertinib): 8.43
- Cmax, Geometric LS Mean Ratio (90%CI) (Test/Reference) ([1]; listed as mobocertinib): 3.83
- AUC0-∞, Geometric LS Mean Ratio (90%CI) (Test/Reference) [2, 14]: 0.04 (0.03‐0.05)
- Cmax, Geometric LS Mean Ratio (90%CI) (Test/Reference) [2, 14]: 0.05 (0.04‐0.07)
- AUC0-∞, Geometric LS Mean Ratio (90%CI) (Test/Reference) ([2]; mobocertinib 160 mg + rifampin vs mobocertinib alone, listed as mobocertinib): 0.04
- Plasma AUC0-∞ as % of value following mobocertinib alone [2, 15]: ~4%
- Plasma Cmax as % of value following mobocertinib alone [2, 15]: approximately 5%
- Reduction in geometric mean t½ ([2]; rifampin plus mobocertinib 160 mg vs mobocertinib alone): 29%
- TEAE: Back pain [3, 16]: 1 (8) n (%)
- TEAE: Chest discomfort [3, 16]: 0 n (%)
- TEAE: Diarrhea [3, 16]: 2 (17) n (%)
- TEAE: Dry skin [3, 16]: 0 n (%)
- TEAE: Dry throat [3, 16]: 0 n (%)
- TEAE: Headache [3, 16]: 1 (8) n (%)
- TEAE: Nausea [3, 16]: 0 n (%)
- TEAE: Oropharyngeal pain [3, 16]: 0 n (%)
- TEAE: Pruritus [3, 16]: 0 n (%)
- TEAE: Pruritus generalized [3, 16]: 0 n (%)
- TEAE: Rash [3, 16]: 0 n (%)
- Volunteers with TEAEs [3, 16]: 4 (33) n (%)
- Volunteers without TEAEs [3, 16]: 8 (67) n (%)
- TEAE: Back pain [3, 17]: 0 n (%)
- TEAE: Chest discomfort [3, 17]: 0 n (%)
- TEAE: Diarrhea [3, 17]: 0 n (%)
- TEAE: Dry skin [3, 17]: 1 (8) n (%)
- TEAE: Dry throat [3, 17]: 0 n (%)
- TEAE: Headache [3, 17]: 0 n (%)
- TEAE: Nausea [3, 17]: 0 n (%)
- TEAE: Oropharyngeal pain [3, 17]: 0 n (%)
- TEAE: Pruritus [3, 17]: 0 n (%)
- TEAE: Pruritus generalized [3, 17]: 0 n (%)
- TEAE: Rash [3, 17]: 0 n (%)
- Volunteers with TEAEs [3, 17]: 1 (8) n (%)
- Volunteers without TEAEs [3, 17]: 11 (92) n (%)
- TEAE: Back pain ([3]; Part 1 Overall): 1 (8) n (%)
- TEAE: Chest discomfort ([3]; Part 1 Overall): 0 n (%)
- TEAE: Diarrhea ([3]; Part 1 Overall): 2 (17) n (%)
- TEAE: Dry skin ([3]; Part 1 Overall): 1 (8) n (%)
- TEAE: Dry throat ([3]; Part 1 Overall): 0 n (%)
- TEAE: Headache ([3]; Part 1 Overall): 1 (8) n (%)
- TEAE: Nausea ([3]; Part 1 Overall): 0 n (%)
- TEAE: Oropharyngeal pain ([3]; Part 1 Overall): 0 n (%)
- TEAE: Pruritus ([3]; Part 1 Overall): 0 n (%)
- TEAE: Pruritus generalized ([3]; Part 1 Overall): 0 n (%)
- TEAE: Rash ([3]; Part 1 Overall): 0 n (%)
- Volunteers with TEAEs ([3]; Part 1 Overall): 5 (42) n (%)
- Volunteers without TEAEs ([3]; Part 1 Overall): 7 (58) n (%)
- Changes in laboratory parameters, vital signs, or ECGs ([3]; part 1): no apparent or consistent treatment‐related changes
- Deaths, serious TEAEs, discontinuations ([3]; part 1): No deaths, serious TEAEs, or discontinuations
- Tolerability ([3]; single oral dose 20 mg with itraconazole, healthy volunteers): generally well tolerated
- TEAE: Back pain [4, 18]: 1 (8) n (%)
- TEAE: Chest discomfort [4, 18]: 2 (17) n (%)
- TEAE: Diarrhea [4, 18]: 3 (25) n (%)
- TEAE: Dry skin [4, 18]: 0 n (%)
- TEAE: Dry throat [4, 18]: 0 n (%)
- TEAE: Headache [4, 18]: 2 (17) n (%)
- TEAE: Nausea [4, 18]: 2 (17) n (%)
- TEAE: Oropharyngeal pain [4, 18]: 2 (17) n (%)
- TEAE: Pruritus [4, 18]: 2 (17) n (%)
- TEAE: Pruritus generalized [4, 18]: 0 n (%)
- TEAE: Rash [4, 18]: 2 (17) n (%)
- Volunteers with TEAEs [4, 18]: 10 (83) n (%)
- Volunteers without TEAEs [4, 18]: 2 (17) n (%)
- TEAE: Back pain [4, 19]: 1 (8) n (%)
- TEAE: Chest discomfort [4, 19]: 0 n (%)
- TEAE: Diarrhea [4, 19]: 2 (17) n (%)
- TEAE: Dry skin [4, 19]: 3 (25) n (%)
- TEAE: Dry throat [4, 19]: 2 (17) n (%)
- TEAE: Headache [4, 19]: 1 (8) n (%)
- TEAE: Nausea [4, 19]: 1 (8) n (%)
- TEAE: Oropharyngeal pain [4, 19]: 0 n (%)
- TEAE: Pruritus [4, 19]: 0 n (%)
- TEAE: Pruritus generalized [4, 19]: 2 (17) n (%)
- TEAE: Rash [4, 19]: 0 n (%)
- Volunteers with TEAEs [4, 19]: 9 (75) n (%)
- Volunteers without TEAEs [4, 19]: 3 (25) n (%)
- TEAE: Back pain ([4]; Part 2 Overall): 2 (17) n (%)
- TEAE: Chest discomfort ([4]; Part 2 Overall): 2 (17) n (%)
- TEAE: Diarrhea ([4]; Part 2 Overall): 4 (33) n (%)
- TEAE: Dry skin ([4]; Part 2 Overall): 3 (25) n (%)
- TEAE: Dry throat ([4]; Part 2 Overall): 2 (17) n (%)
- TEAE: Headache ([4]; Part 2 Overall): 3 (25) n (%)
- TEAE: Nausea ([4]; Part 2 Overall): 3 (25) n (%)
- TEAE: Oropharyngeal pain ([4]; Part 2 Overall): 2 (17) n (%)
- TEAE: Pruritus ([4]; Part 2 Overall): 2 (17) n (%)
- TEAE: Pruritus generalized ([4]; Part 2 Overall): 2 (17) n (%)
- TEAE: Rash ([4]; Part 2 Overall): 2 (17) n (%)
- Volunteers with TEAEs ([4]; Part 2 Overall): 11 (92) n (%)
- Volunteers without TEAEs ([4]; Part 2 Overall): 1 (8) n (%)
- Changes in laboratory parameters, vital signs, or ECGs ([4]; part 2): no apparent or consistent treatment‐related changes
- Deaths, serious TEAEs, discontinuations ([4]; part 2): No deaths, serious TEAEs, or discontinuations
- Tolerability ([4]; single oral dose 160 mg with rifampin, healthy volunteers): generally well tolerated
- Effect of a low-fat meal on absorption [5]: no apparent effect
- Excreted unchanged in urine ([5]; renal elimination): < 1.2%
- Mean half-life ([5]; single oral doses, healthy volunteers): 20 h
- Accumulation of systemic exposure after repeat dosing ([6]; 20 to 120 mg once daily, patients with NSCLC): moderate accumulation
- Recommended phase 2 dose ([6]; dose escalation, patients with NSCLC): 160 mg once daily
- Dose proportionality of Cmax and AUC0-24 ([6]; dose range 5 to 180 mg once daily): increased in a dose‐proportional manner
- Median tmax ([6]; once-daily administration, patients with NSCLC): 4 hours postdose
- Percent contribution of enzyme to metabolism (CYP3A4/5): > 90%
- Percent contribution of enzyme to metabolism (CYP1A2): < 2%
- Percent contribution of enzyme to metabolism (CYP2B6): < 2%
- Percent contribution of enzyme to metabolism (CYP2C8): < 2%
- Percent contribution of enzyme to metabolism (CYP2C9): < 2%
- Percent contribution of enzyme to metabolism (CYP2C19): < 2%
- Percent contribution of enzyme to metabolism (CYP2D6): < 2%
- Mutagenicity / genotoxicity [7]: neither mutagenic nor genotoxic
